# Measured values published in PubChem BioAssay.
# Values without a mark were called inactive.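 The calls were made as follows, unless noted: active = viability at or below 30% in both replicate assays; inconclusive = viability at or below 30% in just one of the two assays; inactive = the rest.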
# Assay: HUVEC growth inhibition – cell-based, human, primary screen (AID 575);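 also: 100% = median of untreated cell wells with 0.1% DMSO on each plate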
# Settings: HUVEC proliferation, CellTiter-Glo luminescence, 72 h; at 10 µM; active compounds read low
# Summary of the method: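 Timing: 72 h treatment at 37 °C; material: HUVEC primary cells; technique: CellTiter-Glo luminescence measuring cellular ATP; controls: vehicle and MePR control wells; measure: percent of median DMSO-control luminescence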
row,Compound,viability
1,CCCNCC(O)COc1ccccc1C(=O)CCc1ccccc1 (configuration not stated),97.2%
2,CC(C)(S)[C@@H](N)C(=O)O,106%
3,CC(=O)OCC(=O)[C@@]1(O)CC[C@H]2[C@@H]3CCC4=CC(=O)C=C[C@]4(C)[C@@]3(Cl)[C@@H](Cl)C[C@@]21C,98.5%
4,CCOC(=O)CCC(=O)O[C@H]1[C@H](O[C@@H]2[C@@H](C)[C@H](O[C@H]3C[C@@](C)(OC)[C@@H](O)[C@H](C)O3)[C@@H](C)C(=O)O[C@H](CC)[C@@](C)(O)[C@H](O)[C@@H](C)C(=O)[C@H](C)C[C@@]2(C)O)O[C@H](C)C[C@@H]1N(C)C,79.6%
5,CC(C)[N+](C)(CCOC(=O)C1c2ccccc2Oc2ccccc21)C(C)C,100%
6,O=c1n(CCCN2CCN(c3cccc(Cl)c3)CC2)nc2ccccn12,99.2%
7,CN(C)CCOC(C)(c1ccccc1)c1ccccn1 (configuration not stated),113%
8,Nc1ccc(S(=O)(=O)NC(=O)c2ccccc2)cc1,90%
9,Nc1ccc2[nH]ncc2c1,84.1%
10,CCCCOc1ccc(OCCCN2CCOCC2)cc1,91.7%
11,Nc1nc(F)nc2c1ncn2[C@@H]1O[C@H](CO)[C@@H](O)[C@@H]1O,65.7%
12,CC(C)(C)NC[C@H](O)COc1nsnc1N1CCOCC1,99.8%
13,CCCn1c(=O)[nH]c(=O)c2[nH]cnc21,98.1%
14,CC(COc1ccccc1)NC(C)C(O)c1ccc(O)cc1 (configuration not stated),88.5%
15,Cc1cc(NC(=O)C2=C(O)c3ccccc3S(=O)(=O)N2C)no1,109%
16,CCN(CC)CC#CCOC(=O)C(O)(c1ccccc1)C1CCCCC1 (configuration not stated),79.6%
17,CN1CCN2c3ccccc3Cc3ccccc3C2C1 (configuration not stated),73.4%
18,O=C(O)Cc1cc(I)c(Oc2ccc(O)c(I)c2)c(I)c1,76%
19,CC(=O)N[C@@H](CS)C(=O)O,90.8%
20,CN(CCO)CC(O)Cn1cnc2c1c(=O)n(C)c(=O)n2C (configuration not stated) (tested in a mixture with another compound),94.1%
21,N=c1c[n+](N2CCOCC2)[n-]o1,97.7%
22,OCCN(CCO)c1nc(N2CCCCC2)c2nc(N(CCO)CCO)nc(N3CCCCC3)c2n1,79.6%
23,CC(=O)NS(=O)(=O)c1ccc(N)cc1,90%
24,C[C@]12CC[C@@H]3c4ccc(OS(=O)(=O)O)cc4CC[C@H]3[C@@H]1CCC2=O,99.6%
25,CN(C)CCOc1ccccc1Cc1ccccc1,107%
26,CC(=O)OCC(=O)[C@@]1(O)[C@H](C)C[C@H]2[C@@H]3CCC4=CC(=O)C=C[C@]4(C)[C@@]3(F)[C@@H](O)C[C@@]21C,101%
27,c1ccc2[nH]c(-c3cscn3)nc2c1,91.1%

# Assay: H69AR cell proliferation blockers – human, duplicate replicates, primary screen (AID 580;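 active = viability at or under a set limit in both replicates, limit being median viability minus 3 SD, cut at about 48% in these data, passing the limit was not always enough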;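 also: 100% = mean luminescence of untreated wells and 0% = no signal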)
# Settings: H69AR lung tumor cells viability, ATP luminescence, 72 h; at 10 µM; active compounds read low
row,Compound,viability
1,CCCNCC(O)COc1ccccc1C(=O)CCc1ccccc1 (configuration not stated),87.1%
2,CC(C)(S)[C@@H](N)C(=O)O,110%
3,CC(=O)OCC(=O)[C@@]1(O)CC[C@H]2[C@@H]3CCC4=CC(=O)C=C[C@]4(C)[C@@]3(Cl)[C@@H](Cl)C[C@@]21C,97.4%
4,CCOC(=O)CCC(=O)O[C@H]1[C@H](O[C@@H]2[C@@H](C)[C@H](O[C@H]3C[C@@](C)(OC)[C@@H](O)[C@H](C)O3)[C@@H](C)C(=O)O[C@H](CC)[C@@](C)(O)[C@H](O)[C@@H](C)C(=O)[C@H](C)C[C@@]2(C)O)O[C@H](C)C[C@@H]1N(C)C,89.8%
5,CC(C)[N+](C)(CCOC(=O)C1c2ccccc2Oc2ccccc21)C(C)C,88.1%
6,O=c1n(CCCN2CCN(c3cccc(Cl)c3)CC2)nc2ccccn12,87.3%
7,CN(C)CCOC(C)(c1ccccc1)c1ccccn1 (configuration not stated),93.5%
8,Nc1ccc(S(=O)(=O)NC(=O)c2ccccc2)cc1,98.5%
9,Nc1ccc2[nH]ncc2c1,100%
10,CCCCOc1ccc(OCCCN2CCOCC2)cc1,103%
11,Nc1nc(F)nc2c1ncn2[C@@H]1O[C@H](CO)[C@@H](O)[C@@H]1O,103%
12,CC(C)(C)NC[C@H](O)COc1nsnc1N1CCOCC1,106%
13,CCCn1c(=O)[nH]c(=O)c2[nH]cnc21,100%
14,CC(COc1ccccc1)NC(C)C(O)c1ccc(O)cc1 (configuration not stated),88.6%
15,Cc1cc(NC(=O)C2=C(O)c3ccccc3S(=O)(=O)N2C)no1,112%
16,CCN(CC)CC#CCOC(=O)C(O)(c1ccccc1)C1CCCCC1 (configuration not stated),71.7%
17,CN1CCN2c3ccccc3Cc3ccccc3C2C1 (configuration not stated),90.2%
18,O=C(O)Cc1cc(I)c(Oc2ccc(O)c(I)c2)c(I)c1,96.3%
19,CC(=O)N[C@@H](CS)C(=O)O,101%
20,CN(CCO)CC(O)Cn1cnc2c1c(=O)n(C)c(=O)n2C (configuration not stated) (tested in a mixture with another compound),83.6%
21,N=c1c[n+](N2CCOCC2)[n-]o1,96.5%
22,CC(=O)NS(=O)(=O)c1ccc(N)cc1,102%
23,CN(C)CCOc1ccccc1Cc1ccccc1,100%
24,CC(=O)OCC(=O)[C@@]1(O)[C@H](C)C[C@H]2[C@@H]3CCC4=CC(=O)C=C[C@]4(C)[C@@]3(F)[C@@H](O)C[C@@]21C,93.5%
25,c1ccc2[nH]c(-c3cscn3)nc2c1,97.9%
